The record followed here is the array DNA melting data of Ke et al. (doi:10.1101/2024.01.08.574731).

Data set [1] can be described thus: folding enthalpy; higher = less favourable; fluorescence melt of hairpins on a sequencing array, two-state fit. Conditions: sodium 0.088 M. The gist of the method:
(§1)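 Hairpins were imaged by Cy3 fluorescence on a sequenced MiSeq flow cell with annealed Cy3 and quencher oligos, in 50 mM Na-HEPES pH 8.0, 25 mM NaCl, in 2.5 °C steps up to 60 °C. Bootstrapped two-state fits of normalised signals gave melting temperature and folding enthalpy. Four replicates were combined by inverse variance, and fitted temperatures were raised by 9.35 °C to match UV melts.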

Data set [2] can be described thus: melting temperature; fluorescence melt of hairpins on a sequencing array, two-state fit, raised by 9.35 °C to match UV melts. The note with it: sodium 0.088 M. The gist of the method:
as §1

For the sequence GAACGTGGAAACGTGTTC ((((..(....)..)))), the folding enthalpy in data set [1] was -14.9 kcal/mol. Besides, in data set [2], the Tm came out at 37.5 °C.

For GAACTACGAAAGTATTTC (((.(((....))).))), the folding enthalpy in data set [1] was -13.6 kcal/mol. In data set [2], the Tm worked out at 32.7 °C.

With GAACTCACGAAAGTGTTC (((..(((....)))))), in data set [1], the folding enthalpy was -14.3 kcal/mol. For the same sequence, the Tm in data set [2] is 29.2 °C.

Take GAACTCCGAAAGGACTTC (((.(((....))).))): the folding enthalpy in data set [1] is -19.5 kcal/mol. Also, in data set [2], the Tm was 29.7 °C.

As for GAACTCGCGAAAGCGTTC (((..(((....)))))), the folding enthalpy in data set [1] was -12.5 kcal/mol. In addition, the Tm in data set [2] was 27.4 °C.

Turning to GAACTGCGAAAGCATTC (((.(((....)))))), the folding enthalpy in data set [1] is -11.7 kcal/mol. Moreover, the Tm in data set [2] amounted to 30.9 °C.

For the sequence GAACTGCGAAAGCATTTC (((.(((....))).))), the folding enthalpy in data set [1] was -20.1 kcal/mol. Moreover, the Tm in data set [2] was 38.7 °C.

Turning to GAACTGGGAAACCAATTC (((.(((....))).))), the folding enthalpy in data set [1] is -12.7 kcal/mol. Further, the Tm in data set [2] came to 29.2 °C.

As to GAACTGGGAAACCAGCTC ((.((((....)))).)), in data set [1], the folding enthalpy is -19.4 kcal/mol. Moreover, in data set [2], the Tm worked out at 38.5 °C.

On to GAACTTGGAAACGAGTTC (((((.(....).))))), for which, in data set [1], the folding enthalpy is -38 kcal/mol. For the same sequence, the Tm in data set [2] is 44.2 °C.

For GAAGAACGAAAGTTATTC (((.(((....))).))), the folding enthalpy in data set [1] was -31.6 kcal/mol. For the same sequence, the Tm in data set [2] was determined as 42.5 °C.

In the case of GAAGAACGAAAGTTTTC (((.(((....)))))), the folding enthalpy in data set [1] was -12.6 kcal/mol. The Tm in data set [2] was 24.9 °C.

Take GAAGAAGGAAACTTCTTC (((((((....))))))): the folding enthalpy in data set [1] is -48.8 kcal/mol. For the same sequence, in data set [2], the Tm was found to be 50.6 °C.

As for GAAGACGAAAGTCACTTC ((((((....)))..))), the folding enthalpy in data set [1] is -17.5 kcal/mol. Further, the Tm in data set [2] was 35 °C.

For GAAGACGAAAGTCATTC ((((((....))).))), the folding enthalpy in data set [1] was -14.1 kcal/mol. For the same sequence, the Tm in data set [2] turned out to be 31.4 °C.

With GAAGACGAAAGTCCCTTC ((((((....)))..))), in data set [1], the folding enthalpy is -13.8 kcal/mol. For the same sequence, the Tm in data set [2] came out at 30.8 °C.

GAAGACGAAAGTCCTTC ((((((....))).))): the folding enthalpy in data set [1] is -20.8 kcal/mol. Further, the Tm in data set [2] is 39.2 °C.

For GAAGACGAAAGTCGTTC ((((((....))).))), the folding enthalpy in data set [1] is -12.3 kcal/mol. In addition, in data set [2], the Tm was 37.9 °C.

As for GAAGACGAAAGTCTATTC ((((((....)))..))), the folding enthalpy in data set [1] is -11.4 kcal/mol. The Tm in data set [2] amounted to 30.5 °C.

For GAAGACGAAAGTCTGTTC ((((((....)))..))), in data set [1], the folding enthalpy is -13.7 kcal/mol. In addition, the Tm in data set [2] is 40 °C.

For the sequence GAAGACGAAAGTCTTTC ((((((....))).))), the folding enthalpy in data set [1] was -13.1 kcal/mol. Moreover, the Tm in data set [2] is 48.1 °C.

For GAAGACGAAAGTCTTTTC ((((((....)))..))), the folding enthalpy in data set [1] is -13.4 kcal/mol. The Tm in data set [2] came to 47.1 °C.

Turning to GAAGACGGAAACGTCTTC (((((((....))))))), in data set [1], the folding enthalpy was -41.5 kcal/mol. In data set [2], the Tm amounted to 64.5 °C.

GAAGAGACGAAAGTCTTC (((..(((....)))))): the folding enthalpy in data set [1] is -9.13 kcal/mol. Further, the Tm in data set [2] is 30.6 °C.

Regarding GAAGAGCGAAAGCTATTC (((.(((....))).))), the folding enthalpy in data set [1] was -31 kcal/mol. Moreover, in data set [2], the Tm came out at 50 °C.

As to GAAGAGCGAAAGCTTTTC (((.(((....))).))), in data set [1], the folding enthalpy is -24.1 kcal/mol. Also, in data set [2], the Tm was 44.7 °C.

As to GAAGAGGAAACTCTTC ((((((....)))))), the folding enthalpy in data set [1] is -34.2 kcal/mol. Moreover, the Tm in data set [2] stood at 48.3 °C.

Turning to GAAGAGGCGAAAGCCTTC (((..(((....)))))), in data set [1], the folding enthalpy is -8.73 kcal/mol. In data set [2], the Tm is 33.2 °C.

Take GAAGAGGGAAACCCCTTC ((((.((....)).)))): in data set [1], the folding enthalpy is -21.2 kcal/mol. The Tm in data set [2] was 35.7 °C.

Regarding GAAGATGCGAAAGCATTC (((..(((....)))))), in data set [1], the folding enthalpy is -10.7 kcal/mol. Also, the Tm in data set [2] turned out to be 29.9 °C.

As for GAAGATGGAAACGTCTTC (((((.(....).))))), the folding enthalpy in data set [1] was -33.9 kcal/mol. Moreover, the Tm in data set [2] was found to be 43.2 °C.

GAAGCAGAAATGCTTC ((((((....)))))): the folding enthalpy in data set [1] is -35.3 kcal/mol. Moreover, the Tm in data set [2] was found to be 54.5 °C.

As to GAAGCAGGAAACTGCTCC (.(((((....))))).), the folding enthalpy in data set [1] was -12.6 kcal/mol. Further, the Tm in data set [2] worked out at 41.3 °C.

In the case of GAAGCAGGAAACTGCTTC (((((((....))))))), in data set [1], the folding enthalpy was -39.9 kcal/mol. In addition, the Tm in data set [2] is 62.2 °C.

Turning to GAAGCCGAAAGGCGATTC ((((((....)))..))), in data set [1], the folding enthalpy was -14.9 kcal/mol. For the same sequence, the Tm in data set [2] was 58 °C.

Turning to GAAGCCGAAAGGCGTTC ((((((....))).))), in data set [1], the folding enthalpy was -8.99 kcal/mol. Also, the Tm in data set [2] stood at 46.7 °C.

For GAAGCCGAAAGGCTATTC ((((((....)))..))), the folding enthalpy in data set [1] is -8.63 kcal/mol. The Tm in data set [2] was 33.7 °C.
